Source: PubChem (several laboratories)
Hits are enriched below; roughly 3.4% of the tested compounds scored in any of these assays.
ROMK mod = ROMK potassium channel modulators, primary screen, cell-based, thallium flux, MLSMR library; 130,000 tested, 2% active; B-score at 10 µM; Tet-inducible ROMK, thallium flux fluorescence; actives lie on both sides; AID 1918, 2009; ATP-sensitive inward rectifier potassium channel 1 (Homo sapiens), P48048;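 active = signal ratio slope over the read window, or its plate-corrected B-score, at least 3 SD from the plate mean, either direction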;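 also: B-score of the F/F0 ratio slope over 7 to 12 s after thallium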
Target sequence (P48048 whole entry, looked up): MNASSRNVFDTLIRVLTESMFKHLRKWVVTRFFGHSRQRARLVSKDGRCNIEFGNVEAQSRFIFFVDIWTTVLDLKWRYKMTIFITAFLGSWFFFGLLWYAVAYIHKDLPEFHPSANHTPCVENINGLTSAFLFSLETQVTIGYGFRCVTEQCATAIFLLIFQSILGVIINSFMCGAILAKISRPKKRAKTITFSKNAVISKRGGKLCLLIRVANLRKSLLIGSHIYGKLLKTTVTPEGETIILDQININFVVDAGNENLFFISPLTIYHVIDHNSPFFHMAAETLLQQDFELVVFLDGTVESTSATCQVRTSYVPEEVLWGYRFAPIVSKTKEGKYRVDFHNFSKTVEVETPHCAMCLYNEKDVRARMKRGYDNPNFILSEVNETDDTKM
DTT redox prof = compounds producing H2O2 with reducing agent – biochemical, NIH compound library profiling, artefact control for MLSCN library redox annotation, primary screen; AID 878, 2007; activation, % at 10 µM; DTT-dependent redox cycling H2O2, phenol red/HRP absorbance; 100% = 100 µM peroxide control, 0% = buffer; 200,000 tested, 0.03% active;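 active = activation of at least 50% relative to the plate's high and low controls in the primary single-dose screen; inactive = activation below 50%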;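 also: compound incubated with DTT at 0.8 mM final as the reducing agent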
MDM2 E3 inh = MDM2-luciferase reporter signal enhancers, primary screen, MDM2 E3 ligase inhibitor project, cell-based, luminescence, 1536-well; E3 ubiquitin-protein ligase Mdm2 (Homo sapiens), Q00987; cell-based MDM2 ubiquitination luciferase reporter, 2 h; 0 = plate control, 100 = twice control, blank-subtracted; signal enhancement, % at 5 µM; 210,000 tested, 0.11% active; AID 1230, 2008;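 active = signal enhancement of 30% or more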;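 also: luminescence tracks abundance of the self-degrading MDM2-luciferase fusion protein; higher signal means inhibition of MDM2 E3 ligase activity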
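Test system: mammalian cells stably expressing self-ubiquitinating, self-degrading MDM2 E3–luciferase fusion; Amount: 2000 cells in each well; Medium: DMEM; Schedule: 4 h settle plus 2 h compound, 37 °C; Technique: SteadyLite luciferase luminescence after 15 min room-temperature reagent incubation; Benchmarks: plate control and blank wells.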
PKD1 inh = inhibitors of human PKD1 kinase, biochemical, fluorescence polarization; Serine/threonine-protein kinase D1 (Homo sapiens), Q15139; PKD1 kinase fluorescence polarization assay; inhibition, % (test concentration not listed); 200,000 tested, 0.056% active; AID 797, 2007; in the data active = inhibition above about 50%
Cl transport mod = KCC2 cotransporter modulators, thallium flux, primary screen, cell-based, HEK293 KCC2, FluoZin-2 fluorescence, MLSMR. B-score of Tl+ flux slope (higher = more flux/activation; lower = inhibition) at 10 µM. AID 1456, 2008. KCC2 cells, thallium flux FluoZin-2 fluorescence. Solute carrier family 12 member 5 (Homo sapiens), Q9H2X9. 190,000 tested, 2.2% active;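 active = thallium flux slope and its plate-corrected score both differing from the plate sample mean at a set confidence after two filtering rounds, in either direction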;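 also: slope of fluorescence scaled to starting intensity during 10 to 20 s after thallium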
p97 ATPase inh = inhibitors of human p97 ATPase, primary screen, biochemical | recombinant p97 ATPase, Kinase-Glo ATP luminescence, 3 h | inhibition, % at 8 µM | 220,000 tested, 0.42% active | AID 1481, 2009; in the data active = inhibition above about 15%;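 also: 0% = DMSO vehicle and 100% = wells lacking enzyme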
ROMK retest = ROMK channel modulator hit retest, confirmation, cell-based, thallium flux, duplicate, resupplied hits | fluorescence ratio; hits give low values | shares compounds with ROMK mod | 3,000 tested, 54% active | normalized thallium flux (F/F0 slope) at 10 µM | AID 1917, 2009;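 active = Flux at 10 µM at least 3 SD below or above vehicle control mean in one or both replicates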
Starred values were filed as active, the others as inactive; ? = inconclusive; . = not tested or not shown.

SMILES | ROMK mod | DTT redox prof | MDM2 E3 inh | PKD1 inh | Cl transport mod | p97 ATPase inh | ROMK retest
Clc1ccc(-c2nnc(CCc3ccccc3)o2)c(Cl)c1 | 0.29 | -5 | -13 | 8 | -1.1 | -4 | .
N#Cc1nc(N2CCCC2)nc(N2CCCC2)n1 | -3.4* | -5 | -11 | -8 | . | -1 | 0.063*
CC12COC3(C(=O)Nc4ccc(F)cc4)CC1CCC32C (stereo not given) | . | 0 | -3 | 1 | 0.71 | 4 | .
Cc1cc(C(=O)CSc2nc3ccccc3c(=O)n2C)c(C)n1CC1CCCO1 (stereo not given) | -8.5* | 0 | -29 | -1 | -1.1 | 0 | 0.06*
Cc1ccc(Cn2c(CN3CCOCC3)nc3c2c(=O)n(C)c(=O)n3C)cc1 | . | 2 | -5 | -10 | 0.56 | -2 | .
O=c1nc(/C=C/c2cc([N+](=O)[O-])ccc2Cl)cc(C(F)(F)F)[nH]1 | -6* | 0 | -16 | -3 | -1.6 | 3 | 0.04*
COc1cccc(-n2nnc3c(=O)n(CC(=O)OCc4ccccc4)cnc32)c1 | 0.3 | 1 | -8 | -10 | 0.04 | 0 | .
CCn1c(=O)c([N+](=O)[O-])c(N2CCN(Cc3ccc4c(c3)OCO4)CC2)c2ccccc21 | . | . | -74 | . | -1.6 | 1 | 0.064*
CC1=C(C)C(c2ccccc2)NC(=S)N1 (stereo not given) | -0.34 | 0 | 9 | 0 | 0.22 | 3 | .
CC1CCC(C(C)C)C(OC(=O)Cn2c(-c3ccccc3)[n+](C)c3ccccc32)C1 (stereo not given) | -6.3* | -1 | -34 | 10 | -0.12 | -4 | 0.039*
CCCCC(c1nnnn1C1CCCC1)N1CCN(C2CCCCC2)CC1 (stereo not given) | -4.1* | 1 | -11 | -5 | 0.63 | 0 | 0.063*
Cc1ccc(C2C(C#N)=C(N)Oc3nc(-c4ccccc4)[nH]c32)o1 (stereo not given) | . | 0 | -23 | -22 | -0.91 | 4 | ?
Cc1nn(-c2ccccc2)c(Cl)c1/C=N/NC(=O)CNC(=O)c1ccccc1Cl | . | 0 | -13 | -3 | -2.3 | 2 | .
O=C(CC1=NCCNC(c2ccccc2)C1)c1ccccc1O (stereo not given) | -2.3* | 2 | -11 | 12 | 0.86 | 1 | ?
COC(=O)COc1ccc(-c2ccc(F)cc2)cc1C=O | 4.7* | -1 | 2 | -4 | -0.59 | 5 | ?
S=C(Nc1cccc(Cl)c1)N1CCOCC1 | . | -1 | -2 | -7 | . | -3 | .
CCSc1nc2ccccc2c(=O)n1CCc1ccc(OC)c(OC)c1 | . | . | . | . | . | 1 | 0.082
CC(=O)c1c(C)[nH]c(C(=O)Nc2ccc(Cl)c(S(=O)(=O)N3CCOCC3)c2)c1C | 0.4 | 0 | -12 | 5 | 0.44 | 4 | .
CCSc1nnc(NC(=O)NCC(F)(F)F)s1 | 2.6* | 0 | -9 | -4 | -0.21 | 10 | 0.078
N#Cc1c(-c2ccccc2)nc(SCC(=O)Nc2ccccc2F)[nH]c1=O | 0.026 | 0 | 1 | -9 | -1.3 | 3 | .
Cc1ccc(C)c(C(C)NC(=O)c2ccc(Br)o2)c1 (stereo not given) | . | 0 | -4 | 7 | -1.1 | 6 | .
Cc1cc(N2CCCCC2)nc(NCc2ccccc2)n1 | . | 1 | -14 | 4 | -0.51 | -3 | 0.065*
